A word on the IC50: it is the point on the concentration scale where inhibition reaches its midpoint. A word on the inhibition: it is the drop in the measured response relative to a control, in per cent.

From ChEMBL document CHEMBL3860024, “New cinnamic - N-benzylpiperidine and cinnamic - N,N-dibenzyl(N-methyl)amine hybrids as Alzheimer-directed multitarget drugs with antioxidant, cholinergic, neuroprotective and neurogenic properties” (Eur J Med Chem, 2016) come the findings set out here.

SMILES strings stand for the structures. The source made the active and inactive calls. No cut-off for these calls is given here.

In series [1] the target is T1, Amine oxidase [flavin-containing] A (Homo sapiens, UniProt P21397).
T1 sequence (P21397 whole entry): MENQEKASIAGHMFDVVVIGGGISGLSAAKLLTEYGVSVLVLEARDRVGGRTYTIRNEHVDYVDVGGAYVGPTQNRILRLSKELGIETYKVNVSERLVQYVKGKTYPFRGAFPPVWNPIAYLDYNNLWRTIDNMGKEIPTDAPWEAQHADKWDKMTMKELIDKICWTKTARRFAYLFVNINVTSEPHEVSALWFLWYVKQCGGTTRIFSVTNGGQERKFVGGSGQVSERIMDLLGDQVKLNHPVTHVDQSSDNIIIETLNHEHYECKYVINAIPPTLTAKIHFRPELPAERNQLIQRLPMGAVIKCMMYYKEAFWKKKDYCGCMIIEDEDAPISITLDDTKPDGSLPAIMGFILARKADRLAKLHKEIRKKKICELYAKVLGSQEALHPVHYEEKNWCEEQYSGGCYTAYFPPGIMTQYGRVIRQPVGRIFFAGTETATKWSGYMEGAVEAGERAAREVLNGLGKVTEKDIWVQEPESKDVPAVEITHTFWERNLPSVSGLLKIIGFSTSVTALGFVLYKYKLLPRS
The series can be described thus: Inhibition of human recombinant MAOA using p-tyramine as substrate incubated for 15 mins by fluorimetric method.

Series [2] can be described thus: Antioxidant activity assessed as AAPH free radical scavenging activity by measuring trolox equivalent by oxygen radical absorbance capacity method. It is filed as functional. Put shortly: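 Oxygen radical absorbance capacity (ORAC) assay with trolox as the standard. Fluorescence was read on a plate reader with 485-P excitation and 520-P emission filters. Values are expressed as trolox equivalents, mean ± SEM (n = 5).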

The target of series [3] is Beta-secretase 1 (Homo sapiens) (UniProt P56817). Kind of series: Inhibition of human BACE1 at 10 uM using Rh-EVNLDAEFK-Quencher as substrate after 60 mins by FRET assay relative to control. Put shortly: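 FRET-based assay on human recombinant BACE-1, run per the manufacturer's protocol; compounds tested at 10 μM, read as percent inhibition.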
In series [4] the target is T2, Amine oxidase [flavin-containing] B (Homo sapiens, UniProt P27338).
T2 sequence (P27338 whole entry): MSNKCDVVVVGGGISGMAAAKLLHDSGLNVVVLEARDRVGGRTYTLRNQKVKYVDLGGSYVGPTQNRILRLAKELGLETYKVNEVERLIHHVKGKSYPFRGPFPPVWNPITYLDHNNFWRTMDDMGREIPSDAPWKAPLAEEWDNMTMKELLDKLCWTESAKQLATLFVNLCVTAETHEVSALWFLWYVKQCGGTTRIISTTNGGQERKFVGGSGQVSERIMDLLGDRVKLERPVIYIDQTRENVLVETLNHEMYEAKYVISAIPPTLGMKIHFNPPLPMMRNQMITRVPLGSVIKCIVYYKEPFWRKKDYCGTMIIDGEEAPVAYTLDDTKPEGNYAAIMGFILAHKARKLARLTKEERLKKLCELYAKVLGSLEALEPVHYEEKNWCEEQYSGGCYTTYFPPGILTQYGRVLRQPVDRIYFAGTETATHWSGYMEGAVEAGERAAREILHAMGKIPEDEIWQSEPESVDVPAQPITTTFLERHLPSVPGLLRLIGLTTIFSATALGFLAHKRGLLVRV

Series [5] addresses T3, Cholinesterase (Homo sapiens, UniProt P06276). The series can be described thus: Inhibition of human serum BuChE at 10 uM using butyrylthiocholine as substrate preincubated for 5 mins followed by substrate addition measured for 5 mins by Ellman's method relative to control. In a few lines:
(§1)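 Spectrophotometric Ellman assay with recombinant human AChE or BuChE from human serum. Percent inhibition is given at a single concentration of 10 µM. Results are mean ± SEM, n = 5.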

For series [6], the target named is T4, Acetylcholinesterase (Homo sapiens, UniProt P22303). Kind of series: Inhibition of human recombinant AChE using acetylthiocholine iodide as substrate preincubated for 5 mins followed by substrate addition measured for 5 mins by Ellman's method.
A short description of series [7]: Potentiation of rotenone/oligomycin A-induced mitochondrial oxidative stress in human SH-SY5Y cells at 0.1 to 3 uM after 24 hrs by MTT assay. Type of series: ADME, cell-based. In a few lines:
(§2)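 SH-SY5Y cells, passage <13, were seeded at 8x10^4/well for 2 days. Then co-incubated 24 h with compound (0.1, 0.3, 1, 3 µM) plus rotenone 30 µM/oligomycin A 10 µM in F-12/EMEM with 1% FBS; 0.1% DMSO vehicle and 10 nM melatonin control. MTT 0.5 mg/ml final, 2 h at 37 °C, formazan in DMSO read at 540 nm. Normalized to untreated control; triplicates of ≥3 cultures, mean ± SEM.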

Series [8] concerns the target T3, Cholinesterase. The series can be described thus: Inhibition of human serum BuChE using butyrylthiocholine as substrate preincubated for 5 mins followed by substrate addition measured for 5 mins by Ellman's method. In a few lines: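 Spectrophotometric Ellman assay with butyrylcholinesterase from human serum, with donepezil as reference. IC50 is reported in µM as mean ± SEM, n = 5.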

The test system of another series is SH-SY5Y. Kind of series: Neuroprotective activity against rotenone/oligomycin A-induced mitochondrial oxidative stress in human SH-SY5Y cells assessed as increase in cell viability at 0.3 uM after 24 hrs by MTT assay relative to control. Type of series: functional. In a few lines: as §2
In general terms: Formazan colour is commonly taken as a measure of viable cells.

Series [9] concerns the target T1, Amine oxidase [flavin-containing] A. The series can be described thus: Inhibition of human recombinant MAOA at 100 uM using p-tyramine as substrate incubated for 15 mins by fluorimetric method. The conditions noted are these: 0.25 h. In a few lines:
(§3)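 Recombinant hMAO-A or hMAO-B (baculovirus-infected BTI insect cells), amount set to oxidize 165 pmol p-tyramine/min, preincubated with compound 15 min at 37 °C. Reaction started with Amplex Red, 1 U/mL horseradish peroxidase and 1 mM p-tyramine. Resorufin fluorescence read at 37 °C (ex 545/em 590 nm), minus enzyme-free phosphate-buffer background.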

Series [10] deals with T2, Amine oxidase [flavin-containing] B. The series can be described thus: Inhibition of human recombinant MAOB at 100 uM using p-tyramine as substrate incubated for 15 mins by fluorimetric method. To be noted: 0.25 h. Put shortly:
as §3

The target of series [11] is T4, Acetylcholinesterase. The series can be described thus: Inhibition of human recombinant AChE at 10 uM using acetylthiocholine iodide as substrate preincubated for 5 mins followed by substrate addition measured for 5 mins by Ellman's method relative to control. In a few lines: as §1
On the technique in general: DTNB colorimetry detects thiols as they appear.

The test system of series [12] is Neural stem cell. Kind of series: Induction of differentiation of C57BL/6 mouse subgranular zone-derived neural stem cell into neuronal phenotype assessed as increase in level of MAP2 expressing cells in neurosphere at 10 uM preincubated for 7 days followed by cell attachment onto poly-L-lysine-coated coverslip in presence of serum and absence of exogenous growth factor for 3 days by DAPI staining-based florescence microscopy. Type of series: functional. Put shortly:
(§4)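 Adult (3-month) male C57BL/6 mouse SGZ dentate gyrus neural stem cells grown as neurospheres for 7 days with compound (10 µM). Then adhered on 100 μg/mL poly-L-lysine coverslips for 3 more days with serum, without exogenous growth factors, compound present. Immunocytochemistry for β-III-tubulin (TuJ) and MAP-2 with Alexa-fluor secondaries and DAPI nuclei, imaged by fluorescence microscopy, inner and distal neurosphere areas.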

The test system of series [13] is Neural stem cell. The series can be described thus: Induction of differentiation of C57BL/6 mouse subgranular zone-derived neural stem cell into neuronal phenotype assessed as increase in level of beta-3 tubulin expressing cells in neurosphere at 10 uM preincubated for 7 days followed by cell attachment onto poly-L-lysine-coated coverslip in presence of serum and absence of exogenous growth factor for 3 days by DAPI staining-based florescence microscopy. Type of series: functional. Put shortly: as §4

T3 sequence (P06276 whole entry): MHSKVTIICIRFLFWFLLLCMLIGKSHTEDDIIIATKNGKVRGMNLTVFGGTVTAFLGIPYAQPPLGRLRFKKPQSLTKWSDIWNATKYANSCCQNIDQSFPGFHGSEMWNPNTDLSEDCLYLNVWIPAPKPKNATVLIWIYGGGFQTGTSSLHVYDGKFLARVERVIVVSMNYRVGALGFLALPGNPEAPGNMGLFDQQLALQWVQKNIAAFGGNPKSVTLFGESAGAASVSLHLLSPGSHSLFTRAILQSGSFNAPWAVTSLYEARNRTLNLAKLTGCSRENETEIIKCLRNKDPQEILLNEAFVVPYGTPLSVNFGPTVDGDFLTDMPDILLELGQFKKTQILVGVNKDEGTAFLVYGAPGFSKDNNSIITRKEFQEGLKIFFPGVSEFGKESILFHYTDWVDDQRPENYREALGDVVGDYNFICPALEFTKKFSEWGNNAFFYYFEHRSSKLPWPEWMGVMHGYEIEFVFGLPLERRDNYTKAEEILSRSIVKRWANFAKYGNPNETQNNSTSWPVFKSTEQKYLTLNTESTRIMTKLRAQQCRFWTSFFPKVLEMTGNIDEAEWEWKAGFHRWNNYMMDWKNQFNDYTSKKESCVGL
Beta-secretase 1 (Homo sapiens), sequence (P56817 whole entry): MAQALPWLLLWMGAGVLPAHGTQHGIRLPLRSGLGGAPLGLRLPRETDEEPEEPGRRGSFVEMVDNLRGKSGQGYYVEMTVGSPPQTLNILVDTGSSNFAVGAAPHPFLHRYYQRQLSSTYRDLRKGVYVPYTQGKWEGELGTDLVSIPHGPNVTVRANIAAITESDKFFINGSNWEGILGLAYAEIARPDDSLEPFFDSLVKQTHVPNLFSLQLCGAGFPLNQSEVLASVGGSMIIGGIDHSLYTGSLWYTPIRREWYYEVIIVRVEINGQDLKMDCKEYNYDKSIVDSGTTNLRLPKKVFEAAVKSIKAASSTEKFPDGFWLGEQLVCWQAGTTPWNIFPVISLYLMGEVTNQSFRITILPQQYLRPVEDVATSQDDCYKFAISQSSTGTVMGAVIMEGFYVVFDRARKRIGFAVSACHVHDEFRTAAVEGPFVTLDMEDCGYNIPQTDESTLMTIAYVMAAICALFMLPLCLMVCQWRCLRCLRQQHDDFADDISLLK
T4 sequence (P22303 whole entry): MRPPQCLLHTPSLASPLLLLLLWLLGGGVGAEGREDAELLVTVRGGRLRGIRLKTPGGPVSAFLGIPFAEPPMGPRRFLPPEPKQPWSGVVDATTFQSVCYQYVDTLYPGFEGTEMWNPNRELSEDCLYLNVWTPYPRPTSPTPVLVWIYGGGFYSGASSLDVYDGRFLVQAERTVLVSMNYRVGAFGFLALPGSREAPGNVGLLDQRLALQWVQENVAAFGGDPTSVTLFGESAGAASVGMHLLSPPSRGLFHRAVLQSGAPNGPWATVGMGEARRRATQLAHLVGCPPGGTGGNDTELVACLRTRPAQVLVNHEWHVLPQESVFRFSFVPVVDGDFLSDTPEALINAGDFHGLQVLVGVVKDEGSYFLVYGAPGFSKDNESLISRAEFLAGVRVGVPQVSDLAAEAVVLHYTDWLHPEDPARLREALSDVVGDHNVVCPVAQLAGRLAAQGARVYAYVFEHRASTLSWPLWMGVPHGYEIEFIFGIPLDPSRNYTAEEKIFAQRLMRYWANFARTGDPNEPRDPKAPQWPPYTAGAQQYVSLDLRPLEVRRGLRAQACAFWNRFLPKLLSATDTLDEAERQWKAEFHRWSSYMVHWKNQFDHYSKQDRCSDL

On to `COc1cccc(/C=C/C(=O)Nc2ccc(CN(C)Cc3ccccc3)cc2)c1`, for which the IC50 in series [1] was greater than 100 µM; in series [4] it was greater than 100 µM; at Acetylcholinesterase [6], 4670 nM. For the same compound, the Activity in series [2] stood at 0.6 equiv. Besides, the inhibition in series [3] was 23 to 33%; against Cholinesterase [5], 35%.
With `COc1cc(/C=C/C(=O)Nc2cccc(CN(C)Cc3ccccc3)c2)ccc1O`, the IC50 in series [1] turned out to be 4.5 µM; against Cholinesterase [8] it was 5890 nM; in series [4] it was 7.7 µM; on Acetylcholinesterase [6] it was 5990 nM. For the same compound, the figures for the Activity (in series [2]; in [7]; with SH-SY5Y) were 1.4 equiv, “Non-Toxic” and 30 - 35%, respectively. The compound also yielded an inhibition in series [3] of 23 to 33%.
As to `COc1ccc(/C=C/C(=O)Nc2ccc(CN(C)Cc3ccccc3)cc2)c(OC)c1`, the IC50 in series [1] is greater than 100 µM; at Cholinesterase [8], greater than 10000 nM; in series [4], greater than 100 µM; on Acetylcholinesterase [6] it was 8730 nM. Besides, in series [2], the Activity was found to be 0.5 equiv.
Take `COc1ccc(/C=C/C(=O)NCCC2CCN(Cc3ccccc3)CC2)c(OC)c1`: the half-maximal inhibitory concentration (IC50) is greater than 100 µM in series [1], 4390 nM against Cholinesterase [8], greater than 100 µM in series [4] and 630 nM on Acetylcholinesterase [6].
As to `O=C(/C=C/c1cccc(O)c1)NCCC1CCN(Cc2ccccc2)CC1`, in series [2], the Activity worked out at 2.2 equiv. Besides, the half-maximal inhibitory concentration (IC50) at Cholinesterase [8] was 1020 nM; in series [4], greater than 100 µM; at Acetylcholinesterase [6] it was 1120 nM. Moreover, the inhibition at 100 µM in series [9] is 45 to 55%.
Regarding `COc1ccc(/C=C/C(=O)Nc2ccc(CN(C)Cc3ccccc3)cc2)cc1OC`, the Activity in [2] is 0.4 equiv. The concentration for half-maximal inhibition (IC50) on Cholinesterase [8] is greater than 10000 nM; on Acetylcholinesterase [6], 3980 nM.
Take `COc1cccc(/C=C/C(=O)NCCC2CCN(Cc3ccccc3)CC2)c1`: the concentration for half-maximal inhibition (IC50) against Cholinesterase [8] was 980 nM; in series [4], greater than 100 µM; at Acetylcholinesterase [6] it was 750 nM. Also, the inhibition at 100 µM in series [9] was in the range of 45 to 55%.
As for `COc1ccc(/C=C/C(=O)NCCC2CCN(Cc3ccccc3)CC2)cc1OC`, the IC50 was greater than 100 µM in [1], 690 nM on Cholinesterase [8] and 260 nM on Acetylcholinesterase [6]. Besides, the Activity in [2] came to 0.4 equiv. In addition, the inhibition at 100 µM in series [10] is 45 to 55%.
As to `CN(Cc1ccccc1)Cc1ccc(NC(=O)/C=C/c2ccc(O)cc2)cc1`, the figures for the IC50 in series [1] and in [4] were 29.7 µM and 29 µM, respectively. The Activity in [2] was 1.8 equiv. In addition, the inhibition at Acetylcholinesterase [11] amounted to 46%; against Cholinesterase [5] it was 30%.
As for `COc1cc(/C=C/C(=O)Nc2ccc(CN(C)Cc3ccccc3)cc2)ccc1O`, in [2], the Activity stood at 1.5 equiv. Besides, the inhibition in [3] is 23 to 33%; on Acetylcholinesterase [11], 33%; at Cholinesterase [5], 45%.
Turning to `O=C(/C=C/c1ccc(O)cc1)NCCC1CCN(Cc2ccccc2)CC1`, the half-inhibitory concentration (IC50) in series [1] is 57.5 µM; on Cholinesterase [8], 930 nM; in [4] it was greater than 100 µM; at Acetylcholinesterase [6], 1010 nM. In addition, the Activity in series [2] amounted to 1.7 equiv.
For `O=C(/C=C/c1ccc(O)cc1O)NCCC1CCN(Cc2ccccc2)CC1`, in that order: 5.5 µM, 260 nM, 8.3 µM, 990 nM and 1.3 equiv.
Consider `COc1cc(/C=C/C(=O)NCCC2CCN(Cc3ccccc3)CC2)ccc1O`, for which the IC50 in series [1] came out at 11.4 µM; at Cholinesterase [8], 76 nM; in series [4] it was 13.1 µM; at Acetylcholinesterase [6] it was 390 nM. Further, the Activity was 1.8 equiv in series [2], “Non-Toxic” in series [7] and 30 - 35% in the series on SH-SY5Y.
In the case of `COc1ccc(/C=C/C(=O)NCCC2CCN(Cc3ccccc3)CC2)cc1`, the half-inhibitory concentration (IC50) amounted to 760 nM against Cholinesterase [8] and 490 nM at Acetylcholinesterase [6]. Moreover, the inhibition at 100 µM in series [10] and in [9] was 45 to 55% each time.
For `COc1ccc(/C=C/C(=O)Nc2ccc(CN(C)Cc3ccccc3)cc2)cc1`, the IC50 in series [1] was greater than 100 µM; in [4], greater than 100 µM; on Acetylcholinesterase [6], 5760 nM. The inhibition is 23 to 33% in series [3] and 25% against Cholinesterase [5].
As to `O=C(/C=C/c1ccc(O)c(O)c1)NCCC1CCN(Cc2ccccc2)CC1`, the IC50 in series [1] turned out to be 3.5 µM; at Cholinesterase [8], 690 nM; in series [4], 6 µM; at Acetylcholinesterase [6], 1750 nM. Besides, the Activity in [2] turned out to be 1 equiv. Also, the outcome with Neural stem cell [12] and with Neural stem cell [13] was Active.
Take `CN(Cc1ccccc1)Cc1ccc(NC(=O)/C=C/c2cccc(O)c2)cc1`: the values for the Activity (in series [2]; in series [7]; with SH-SY5Y) were 3.2 equiv, “Non-Toxic” and 30 - 35%, respectively. For the same compound, the inhibition at 100 µM in series [10] and in series [9] was 45 to 55% each time. The same compound gave an inhibition at Cholinesterase [5] of 46%. The IC50 on Acetylcholinesterase [6] was determined as 3490 nM.
